Measured values reported in ChEMBL document CHEMBL1127049, “Nonpeptide angiotensin II receptor antagonists. 2. Design, synthesis, and structure-activity relationships of 2-alkyl-4-(1H-pyrrol-1-yl)-1H-imidazole derivatives: profile of 2-propyl-1-[[2'-(1H-tetrazol-5-yl)-[1,1' -biphenyl]-4-yl]-methyl]-4-[2-(trifluoroacetyl)-1H-pyrrol-1-yl]-1H- …” (J Med Chem, 1993).

Assays:
[1] = target: T1, Angiotensin II receptor (AT-1) type-1 (Rattus norvegicus, UniProt P29089+P25095); assay: Inhibitory concentration against binding of [125I]angiotensin II to rat liver expressing Angiotensin II receptor
T1 sequence (P29089 whole entry): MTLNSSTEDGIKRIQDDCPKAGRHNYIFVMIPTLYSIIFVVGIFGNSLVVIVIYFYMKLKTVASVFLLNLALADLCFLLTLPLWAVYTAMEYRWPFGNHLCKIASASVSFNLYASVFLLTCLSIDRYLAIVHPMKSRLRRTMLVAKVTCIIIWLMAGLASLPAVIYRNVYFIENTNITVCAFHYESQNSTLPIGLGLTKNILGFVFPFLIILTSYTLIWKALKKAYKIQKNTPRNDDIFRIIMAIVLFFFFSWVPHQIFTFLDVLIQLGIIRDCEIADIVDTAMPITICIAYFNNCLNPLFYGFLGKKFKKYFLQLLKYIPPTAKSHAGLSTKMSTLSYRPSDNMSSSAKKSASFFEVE
T1 sequence (P25095 whole entry): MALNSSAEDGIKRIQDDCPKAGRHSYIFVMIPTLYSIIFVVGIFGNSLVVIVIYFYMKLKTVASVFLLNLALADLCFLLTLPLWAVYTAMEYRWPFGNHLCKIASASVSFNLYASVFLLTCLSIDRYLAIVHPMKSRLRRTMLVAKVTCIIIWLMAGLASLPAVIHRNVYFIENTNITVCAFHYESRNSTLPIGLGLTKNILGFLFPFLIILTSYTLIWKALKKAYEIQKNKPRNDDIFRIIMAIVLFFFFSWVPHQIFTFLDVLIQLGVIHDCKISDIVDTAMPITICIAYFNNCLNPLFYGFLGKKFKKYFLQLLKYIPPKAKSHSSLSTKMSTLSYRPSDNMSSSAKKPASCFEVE
Method in brief: (§1)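 Rat liver membranes homogenized in 10 mM HEPES pH 7.4 with protease inhibitors, captopril and PMSF. Nonspecific binding defined with 1.0 µM saralasin. No BSA. IC50 by nonlinear fit to mass-action equation from at least five or six concentrations.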

[2] = test system: Rattus norvegicus; assay: Effect on mean arterial pressure after oral dosing at 10 mg/kg to renal hypertensive rats; format: functional, Artery
Method in brief: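 Male Sprague-Dawley rats, bilateral renal artery clipping at 5 weeks, used 10-12 weeks later; aortic cannula to neck, 48 h recovery; rats with mean BP <150 mmHg excluded. Compound suspended in 0.5% methocel in water, oral gavage 10 mg/kg in 2 mL/kg to conscious rats (n = 5-6). BP and heart rate recorded continuously, averaged over 30-min intervals.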

[3] = target: T1, Angiotensin II receptor (AT-1) type-1; assay: Tested for inhibitory concentration against AT1 receptor binding affinity in rat liver; method in brief: as §1
[4] = test system: Rattus norvegicus; assay: Tested in vivo for effective dose (iv) that produces inhibition of pressor response to Angiotensin II in conscious normotensive rats; format: functional

## CCCCc1nc(-n2cccc2)cn1Cc1ccc(-c2ccccc2-c2nn[nH]n2)cc1
[1]
  IC50: 27 nM

## CCCc1nc(-n2c(Cl)ccc2Cl)c(C(=O)O)n1Cc1ccc(-c2ccccc2-c2nn[nH]n2)cc1
[1]
  IC50: 0.14 nM

## Cc1ccc(C)n1-c1nc(C2CC2)n(Cc2ccc(-c3ccccc3-c3nn[nH]n3)cc2)c1C(=O)O
[1]
  IC50: 2.81 nM
[2]
  Change in BP: -11

## CCCCc1nc(-n2cccc2)c(C(=O)c2ccccc2)n1Cc1ccc(-c2ccccc2-c2nn[nH]n2)cc1
[1]
  IC50: 23.3 nM

## CCCCc1nc(-n2cccc2C(=O)C(F)(F)F)c(C(=O)OC)n1Cc1ccc(-c2ccccc2-c2nn[nH]n2)cc1
[1]
  IC50: 3.57 nM
[2]
  Change in BP: -19

## CCCCc1nc(-n2cccc2C(=O)C(F)(F)F)c(C(=O)O)n1Cc1ccc(-c2ccccc2-c2nn[nH]n2)cc1
[1]
  IC50: 2.37 nM
[2]
  Change in BP: -16

## CCCc1nc(-n2c(C)ccc2C)c(C(=O)O)n1Cc1ccc(-c2ccccc2-c2nn[nH]n2)cc1
[1]
  IC50: 0.82 nM
[2]
  Change in BP: -26

## CCCc1nc(-n2cccc2C(=O)O)c(C(N)=O)n1Cc1ccc(-c2ccccc2-c2nn[nH]n2)cc1
[1]
  IC50: 8.76 nM

## CCCc1nc(C(F)(F)C(F)(F)F)c(C(=O)O)n1Cc1ccc(-c2ccccc2-c2nn[nH]n2)cc1
[3]
  IC50: 3.4 nM

## CCCc1nc(-n2c(C)ccc2C)c(/C=C/C(=O)O)n1Cc1ccc(-c2ccccc2-c2nn[nH]n2)cc1
[1]
  IC50: 3.32 nM
[4]
  ED50: 16.4 µg/min/kg
[2]
  Change in BP: -8

## CCCc1nc(-n2cccc2C(=O)C(F)(F)F)c(C(=O)OC)n1Cc1ccc(-c2ccccc2-c2nn[nH]n2)cc1
[1]
  IC50: 3.64 nM
[4]
  ED50: 36 µg/min/kg
[2]
  Change in BP: -28

## CCCc1nc(-n2cccc2)c(C(=O)OCC)n1Cc1ccc(-c2ccccc2-c2nn[nH]n2)cc1
[1]
  IC50: 12.2 nM
[2]
  Change in BP: -22

## CCCc1nc(-n2c(C)ccc2CCC)c(C(=O)OC)n1Cc1ccc(-c2ccccc2-c2nn[nH]n2)cc1
[1]
  IC50: 15.1 nM

## CCCc1nc(-n2c(C)ccc2CCC)c(C(=O)O)n1Cc1ccc(-c2ccccc2-c2nn[nH]n2)cc1
[1]
  IC50: 0.9 nM
[2]
  Change in BP: -6

## CCCc1nc(-n2ccc(C(=O)OCC)c2)c(C(=O)OC)n1Cc1ccc(-c2ccccc2-c2nn[nH]n2)cc1
[1]
  IC50: 158 nM

## CCCc1nc(-n2cccc2)c(/C=C/C(=O)O)n1Cc1ccc(-c2ccccc2-c2nn[nH]n2)cc1
[1]
  IC50: 4 nM

## CCCc1nc(-n2cccc2)c(C#N)n1Cc1ccc(-c2ccccc2-c2nn[nH]n2)cc1
[1]
  IC50: 332 nM

## CCCc1nc(-n2cccc2C(=O)C(F)(F)F)c(C#N)n1Cc1ccc(-c2ccccc2-c2nn[nH]n2)cc1
[1]
  IC50: 171 nM

## CCCc1nc(-n2cccc2)cn1Cc1ccc(-c2ccccc2-c2nn[nH]n2)cc1
[1]
  IC50: 5.6 nM

## CCCc1nc(-n2ccc(C(=O)OCC)c2)c(C(=O)O)n1Cc1ccc(-c2ccccc2-c2nn[nH]n2)cc1
[1]
  IC50: 22 nM

## CCCc1nc(-n2cccc2C=O)c(C(=O)O)n1Cc1ccc(-c2ccccc2-c2nn[nH]n2)cc1
[1]
  IC50: 0.8 nM

## CCCc1nc(-n2cccc2C(O)C(F)(F)F)c(C(=O)O)n1Cc1ccc(-c2ccccc2-c2nn[nH]n2)cc1 (stereo not given)
[1]
  IC50: 1.04 nM

## CCCCc1nc(-n2cccc2)c(C#N)n1Cc1ccc(-c2ccccc2-c2nn[nH]n2)cc1
[1]
  IC50: 209 nM

## CCCc1nc(-n2cccc2C(=O)OC)c(C#N)n1Cc1ccc(-c2ccccc2-c2nn[nH]n2)cc1
[1]
  IC50: 53.3 nM

## CCCc1nc(-n2ccc(C(=O)OC)c2C)c(C(=O)OC)n1Cc1ccc(-c2ccccc2-c2nn[nH]n2)cc1
[1]
  IC50: 18.8 nM

## CCCc1nc(-n2ccc(C(=O)O)c2)c(C(=O)O)n1Cc1ccc(-c2ccccc2-c2nn[nH]n2)cc1
[1]
  IC50: 25.1 nM

## CCCCc1nc(Cl)c(C(=O)O)n1Cc1ccc(-c2ccccc2-c2nn[nH]n2)cc1 [CARBOXYLIC ACID METABOLITE]
[4]
  ED50: 13.6 µg/min/kg
[2]
  Change in BP: -22

## CCCc1nc(-n2c(C)ccc2C)c(C=O)n1Cc1ccc(-c2ccccc2-c2nn[nH]n2)cc1
[1]
  IC50: 13.7 nM

## CCCc1nc(-n2ccc(C(=O)OC)c2C)c(C(=O)O)n1Cc1ccc(-c2ccccc2-c2nn[nH]n2)cc1
[1]
  IC50: 1.37 nM

## CCCc1nc(-n2cccc2C(O)C(F)(F)F)c(C#N)n1Cc1ccc(-c2ccccc2-c2nn[nH]n2)cc1 (stereo not given)
[1]
  IC50: 233 nM

## CCCCc1nc(Cl)c(CO)n1Cc1ccc(-c2ccccc2-c2nnn[nH]2)cc1 [LOSARTAN]
[4]
  ED50: 75.9 µg/min/kg
[2]
  Change in BP: -27

## CCCc1nc(-n2cccc2)c(C(=O)O)n1Cc1ccc(-c2ccccc2-c2nn[nH]n2)cc1
[1]
  IC50: 1.71 nM
[4]
  ED50: 27 µg/min/kg
[2]
  Change in BP: -25

## CCCc1nc(-n2c(Cl)ccc2Cl)c(C(=O)OCC)n1Cc1ccc(-c2ccccc2-c2nn[nH]n2)cc1
[1]
  IC50: 3.93 nM

## CCCc1nc(-n2cccc2)c(/C=C(\C)C(=O)O)n1Cc1ccc(-c2ccccc2-c2nn[nH]n2)cc1
[1]
  IC50: 2.5 nM

## CCCc1nc(-n2cccc2C(=O)C(F)(F)F)c(C(=O)O)n1Cc1ccc(-c2ccccc2-c2nn[nH]n2)cc1
[1]
  IC50: 0.58 nM
[4]
  ED50: 6.23 µg/min/kg
[2]
  Change in BP: -29

## CCCc1nc(-n2c(C)ccc2C)c(C(=O)OC)n1Cc1ccc(-c2ccccc2-c2nn[nH]n2)cc1
[1]
  IC50: 20.9 nM
[2]
  Change in BP: -8

## CCCc1nc(-n2c(C)ccc2C)c(/C=C/C(=O)OC)n1Cc1ccc(-c2ccccc2-c2nn[nH]n2)cc1
[1]
  IC50: 21.6 nM

## CCCc1nc(-n2cccc2C(=O)O)c(C#N)n1Cc1ccc(-c2ccccc2-c2nn[nH]n2)cc1
[1]
  IC50: 103 nM

## CCCc1nc(-n2ccc(C(=O)O)c2C)c(C(=O)O)n1Cc1ccc(-c2ccccc2-c2nn[nH]n2)cc1
[1]
  IC50: 11 nM

## CCCc1nc(-n2cccc2C(=O)O)c(C(=O)O)n1Cc1ccc(-c2ccccc2-c2nn[nH]n2)cc1
[1]
  IC50: 11.2 nM

## CCCc1nc(-n2cccc2)c(/C=C(\C)C(=O)OCC)n1Cc1ccc(-c2ccccc2-c2nn[nH]n2)cc1
[1]
  IC50: 2.8 nM
[2]
  Change in BP: -12

## CCCc1nc(-n2c(C)ccc2C)c(C#N)n1Cc1ccc(-c2ccccc2-c2nn[nH]n2)cc1
[1]
  IC50: 188 nM

## CCCCc1nc(-n2cccc2)c(C(=O)O)n1Cc1ccc(-c2ccccc2-c2nn[nH]n2)cc1
[1]
  IC50: 1.57 nM
[4]
  ED50: 38 µg/min/kg
[2]
  Change in BP: -27

## CCCc1nc(-n2c(C)ccc2C)c(CO)n1Cc1ccc(-c2ccccc2-c2nn[nH]n2)cc1
[1]
  IC50: 23.8 nM

## COC(=O)c1c(-n2c(C)ccc2C)nc(C2CC2)n1Cc1ccc(-c2ccccc2-c2nn[nH]n2)cc1
[1]
  IC50: 65.5 nM
